EC50 data for 9 compounds are collected here from ChEMBL document CHEMBL1148915, “Steroids and sesquiterpenoids from the soft corals Dendronephthya gigantea and Lemnalia cervicorni” (2004).

For one assay, the system named is P388. Put plainly: Cytotoxicity against mouse P388 cells. In kind it is functional. Conditions: read-out: ED50 (the source's name). Put shortly:
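P-388 mouse lymphocytic leukemia cells supplied by an academic lab (Purdue); in vitro cytotoxicity assay run by a previously described procedure; ED50 reported in µM; mithramycin included as positive control.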

A further assay concerns HT-29. Put plainly: Cytotoxicity against human HT29 cells. The assay is classed as functional. The note with it: read-out: ED50 (the source's name). Put shortly:
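HT-29 human colon adenocarcinoma cells obtained from ATCC; in vitro cytotoxicity assay run by a previously described procedure; value given as ED50 in µM; mithramycin run as positive control.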

`CC(C)CCC(=O)[C@@H](C)[C@H]1CC[C@H]2[C@@H]3CC[C@H]4CC(=O)C=C[C@]4(C)[C@H]3CC[C@]12C`: the EC50 with P388 was 8.93 µM; in the assay on HT-29 it was 9.03 µM.

`CC1=CC(=O)[C@@H]2[C@@H]3[C@H](C(C)C)CC[C@@]2(C)[C@@H]13`: the EC50 with P388 and with HT-29 was above 50 µM each time.

As for `C=C1C[C@H](O)[C@@H]2[C@@H]3[C@H](C(C)C)CC[C@@]2(C)[C@@H]13` [CERVICOL], the EC50 with P388 and in the assay with HT-29 was above 50 µM in each case.

`CC(C)C/C=C/[C@@H](C)[C@H]1CC[C@H]2[C@@H]3CC[C@H]4CC(=O)C=C[C@]4(C)[C@H]3CC[C@]12C` [DENDRONESTERONE A]: the EC50 in the assay with P388 is 9.84 µM; in the assay on HT-29, above 100 µM.

As for `C=C(CC[C@@H](C)[C@H]1CC[C@H]2[C@@H]3CC[C@H]4CC(=O)C=C[C@]4(C)[C@H]3CC[C@]12C)C(C)C` [DENDRONESTERONE B], the EC50 in the assay with P388 and in the assay on HT-29 was above 100 µM in each case.

`CC(C)C/C=C/[C@@H](C)[C@H]1CC[C@H]2[C@@H]3CCC4=CC(=O)C=C[C@]4(C)[C@H]3CC[C@]12C` [DENDRONESTERONE C]: the EC50 with P388 and with HT-29 was above 100 µM each time.

On to `CC1=C[C@H](O)[C@@H]2[C@@H]3[C@H](C(C)C)CC[C@@]2(C)[C@@H]13` [ISOLEMNALOL], for which the EC50 in the assay with P388 and in the assay with HT-29 was above 50 µM each time.

Consider `C=C1[C@H](O)C[C@@H]2[C@@H]3[C@H](C(C)C)CC[C@@]2(C)[C@@H]13` [LEMNALOL], for which the EC50 in the assay on P388 worked out at 16.3 µM; with HT-29, 10.5 µM.

Consider `CO[C@H](C(=O)[C@@H](O)[C@@H](C)O)[C@@H]1Cc2cc3cc(O[C@H]4C[C@@H](O[C@@H]5C[C@@H](O)[C@H](O)[C@@H](C)O5)[C@H](O)[C@@H](C)O4)c(C)c(O)c3c(O)c2C(=O)[C@H]1O[C@H]1C[C@@H](O[C@@H]2C[C@@H](O)[C@@H](O[C@@H]3C[C@](C)(O)[C@H](O)[C@@H](C)O3)[C@@H](C)O2)[C@H](O)[C@@H](C)O1` [PLICAMYCIN], for which the EC50 with P388 is 0.15 µM; in the assay with HT-29, 0.21 µM.
